PAFAH1B2 FP inh: inhibitors of human PAFAH1B2; inhibition, % at 3.39 µM; recombinant PAFAH1B2, FP-rhodamine activity probe, fluorescence polarization; P68402; actives 1.2% (n = 340,000);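 active = inhibition above the mean of all tested compounds plus 3 SD, cut at about 24% in these data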;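 also: 0% = enzyme with DMSO and 100% = wells lacking PAFAH1B2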
PAFAH1B3 inh: blocks human PAF acetylhydrolase 1B catalytic subunit 3; Q15102; recombinant PAFAH1B3, FP-rhodamine probe, fluorescence polarization; inhibition, % at 3.39 µM; actives 0.28% (n = 340,000); AID 492972;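 active = inhibition above the screen-wide average of all tested compounds plus 3 SD, cut at about 25% in these data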;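 also: 0% = enzyme with DMSO only and 100% = wells lacking PAFAH1B3 protein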
pPAFAH inh: inhibitors of human plasma PAF acetylhydrolase (pPAFAH); recombinant pPAFAH, FP-rhodamine probe fluorescence polarization; inhibition, % at 3.39 µM; actives 1.5% (n = 330,000); AID 463082;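 active = inhibition above the mean inhibition across the screen plus 3 SD, cut at about 25% in these data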;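 also: inhibitors block binding of the rhodamine activity-based probe so polarization drops; 0% = enzyme with DMSO and 100% = wells lacking pPAFAH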
Target sequence (Q13093 whole entry, looked up): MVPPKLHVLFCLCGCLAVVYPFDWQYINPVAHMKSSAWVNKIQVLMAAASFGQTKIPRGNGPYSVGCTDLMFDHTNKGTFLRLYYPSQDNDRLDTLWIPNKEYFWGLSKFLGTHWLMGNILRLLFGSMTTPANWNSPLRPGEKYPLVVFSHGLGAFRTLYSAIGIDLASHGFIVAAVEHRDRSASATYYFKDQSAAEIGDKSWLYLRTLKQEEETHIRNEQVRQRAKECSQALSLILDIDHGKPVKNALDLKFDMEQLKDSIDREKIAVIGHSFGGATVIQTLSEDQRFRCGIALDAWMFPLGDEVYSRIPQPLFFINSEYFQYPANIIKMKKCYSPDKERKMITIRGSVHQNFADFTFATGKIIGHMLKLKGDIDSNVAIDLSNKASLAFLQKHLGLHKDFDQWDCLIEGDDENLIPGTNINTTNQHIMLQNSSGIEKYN
ASAP1 inh: inhibitors of human ASAP1 ArfGAP activity. AID 624377. ASAP1-stimulated ARF1 GTP hydrolysis, GDP FP detection. inhibition, % at 16.5 µM. Q9ULH1. actives 0.19% (n = 360,000); in the data active = inhibition above about 25%;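 also: 0% = vehicle with enzyme and substrate and 100% = no enzyme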
PAFAH2 inh: PAFAH2 (human) inhibition; recombinant PAFAH2, FP-rhodamine activity probe, fluorescence polarization; inhibition, % at 3.39 µM; actives 0.99% (n = 340,000); AID 492956;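 active = inhibition above the mean over all tested compounds plus 3 SD, cut at about 30% in these data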;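 also: inhibitors block probe labeling of enzyme so polarization drops; 0% = enzyme with DMSO and 100% = wells lacking PAFAH2 protein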
ARFGAP1 inh: rat ARFGAP1 inhibition; Arfgap1-stimulated ARF1 GTP hydrolysis, GDP FP detection; actives 0.26% (n = 360,000); inhibition, % at 16.5 µM; AID 651572;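 active = inhibition above a per-plate limit, mean inhibition of low control wells plus 3 SD, cut at about 25% in these data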;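 also: 0% = DMSO wells with enzyme and 100% = wells lacking Arfgap1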
Target sequence (Q62848 1-136 limits assumed): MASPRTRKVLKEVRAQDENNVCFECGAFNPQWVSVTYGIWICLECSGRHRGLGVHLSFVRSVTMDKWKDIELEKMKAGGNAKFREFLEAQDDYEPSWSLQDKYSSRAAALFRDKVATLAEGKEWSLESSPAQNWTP
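Material: truncated rat Arfgap1 GAP domain; Incubation: compound-enzyme preincubation 20 min, reaction 120 min, detection 60 min, 25 °C; Read-out: percent inhibition of Arfgap1-stimulated GTP hydrolysis; Technique: FP, GDP Alexa 633 tracer displaced from anti-GDP antibody, 620/688 nm; Controls: No-Arfgap1 wells (100%) versus DMSO full-reaction wells (0%); Replication: single well per compound.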
An asterisk follows results filed as active; nt = no result shown. Only some compounds are listed: those with a hit (about 2.7% of all), similar ones and a draw of the others.

SMILES | PAFAH1B2 FP inh | PAFAH1B3 inh | pPAFAH inh | ASAP1 inh | PAFAH2 inh | ARFGAP1 inh
CCCc1nc2ccc(C(=O)OC)cn2c1Cc1ccccc1OC | nt | nt | nt | -4.2 | nt | -6.0
CCN1CC(CN(C)Cc2nc(-c3ccc(C(F)(F)F)cc3)oc2C)CC1=O (stereo not drawn) | 2.8 | 6.2 | 29.9* | -1.8 | 3.8 | -0.6
COc1ccc(C(=O)OCC(=O)Nc2ccc(OC(F)F)cc2)c(OC)c1 | 4.7 | 7.3 | 32.9* | -4.4 | 67.8* | 1.4
CC(CCc1ccccc1)NC(=O)COC(=O)C12CC3CC(CC(Br)(C3)C1)C2 (stereo not drawn) | 45.3* | 7.4 | 4.1 | 11.2 | -6.0 | 3.2
C/C(=C1/SC(N2CC(C)OC(C)C2)=NC1=O)c1ccccc1 (stereo not drawn) | 8.0 | 5.7 | 28.3* | -0.8 | -1.4 | 2.4
CCOC(=O)c1sc(N2C(=O)C(O)=C(C(=O)c3ccc(C)o3)C2c2cccc([N+](=O)[O-])c2)nc1C (stereo not drawn) | 2.8 | 11.1 | 12.6 | 3.4 | 47.5* | 4.0
CCOc1ccc(S(=O)(=O)NCCC(=O)OCC(=O)NC(=O)c2cccn2C)cc1 | -0.1 | 9.6 | 25.3* | 3.9 | 1.9 | 5.4
COc1ccc2c(c1)c(/C=N/Nc1ccc(C(=O)O)cc1)c(C)n2C | 3.2 | 8.3 | 25.0* | 5.7 | 5.8 | -2.9
COc1ccc(-c2csc(C(NC(C)=O)c3ccccc3)n2)cn1 (stereo not drawn) | nt | nt | nt | -3.5 | nt | 8.1
Cc1cccc2nc(-c3cccc(NC(=O)Cc4ccccc4)c3)cn12 | -1.1 | 4.7 | 9.2 | -6.0 | 2.4 | 7.0
COc1ccc(C2=CC3=C(Br)C(=O)C(C)(OC(=O)c4ccco4)C(=O)C3=CO2)cc1 (stereo not drawn) | 9.9 | 7.2 | 22.9 | nt | 20.3 | nt
CC(C)C(=O)N1CCCC1(C)C(=O)Nc1ccc(-n2cccc2)cc1 (stereo not drawn) | nt | nt | nt | -3.6 | nt | 8.3
CN(Cc1ccccc1)C(=O)CN1CCN(S(=O)(=O)c2ccc(Cl)c(Cl)c2)CC1 | 30.0* | 5.8 | 0.7 | 8.3 | -0.5 | -14.3
O=C(O)c1ccn2c(C(=O)c3ccc(Cl)cc3)c(-c3ccccc3)cc2c1 | 59.0* | -2.6 | 17.9 | -3.6 | 8.1 | 3.5
COc1ccccc1CNc1ccc2c(c1)OC[C@H](CC(C)C)NS2(=O)=O | nt | nt | nt | -11.8 | nt | -9.0
CCCC(=O)OC[C@H]1CN([C@H](C)c2ccccc2)S(=O)(=O)c2c(F)cccc2O1 | nt | nt | nt | 10.6 | nt | 10.0
O=S(=O)(Nc1cc2nc3ccccc3nc2n1Cc1ccccc1)c1ccc(Cl)cc1 | 46.8* | 62.6* | 14.2 | -7.9 | 66.4* | -14.1
Cc1ccc(SCCc2ccc(C)nc2)cc1 | 28.0* | 12.1 | -0.1 | -6.0 | 1.9 | -3.0
O=C(NCCc1ccc(Cl)cc1)c1ccc2c(=O)[nH]c3c(C(=O)NCC4CCCO4)sc(=S)n3c2c1 (stereo not drawn) | nt | nt | nt | 9.2 | nt | -2.5
CC(=O)NC(CCS(C)(=O)=O)C(=O)Nc1ccc(Cl)c(Cl)c1 (stereo not drawn) | -1.2 | -5.6 | 27.3* | -6.2 | 1.5 | 11.7
COc1cccc(C(=O)NCCN2CCC(n3c(=O)[nH]c4ccccc43)CC2)c1 | nt | nt | nt | -1.8 | nt | -1.9
CN(C)C1CCN(Cc2cc(COCc3ccccc3)c3cccnc3c2O)C1 (stereo not drawn) | 5.2 | 17.1 | 25.4* | nt | 5.9 | nt
CN(NS(=O)(=O)c1ccc(F)cc1)c1ncc(C(F)(F)F)cc1Cl | nt | nt | 2.5 | -12.0 | nt | -9.5
CCCCN1CC(COCc2ccccc2)Oc2cccc(N3CCCCC3)c2S1(=O)=O (stereo not drawn) | nt | nt | nt | 3.5 | nt | 8.1
Cc1ccc(SCc2cn3c(C)csc3n2)cc1 | 52.9* | 0.5 | 2.1 | -8.8 | -1.9 | -4.6
SMILES | PAFAH1B2 FP inh | PAFAH1B3 inh | pPAFAH inh | ASAP1 inh | PAFAH2 inh | ARFGAP1 inh
CCOC(=O)/C(C#N)=C/c1cc(C)n(-c2ccc(C)cc2)c1C | -1.1 | 6.0 | 26.1* | -9.2 | -4.9 | 3.2
CCCC(=O)NC(c1ccc2c(c1)OCO2)c1cc(Cl)c2cccnc2c1O (stereo not drawn) | 2.3 | 7.2 | 32.4* | nt | 0.5 | nt
CC1(C)Cc2c(C#N)c(N3CCN(C(=O)c4ccccc4Cl)CC3)nc(-c3ccco3)c2CS1 | 3.9 | 5.2 | 34.4* | -6.1 | 9.6 | -3.2
CC1Sc2ccc(C(=O)OCc3ccccc3Cl)cc2NC1=O (stereo not drawn) | 3.1 | 3.8 | 29.3* | 1.4 | 9.6 | 5.3
CCOc1cc(/C=C(/C#N)c2ccc(F)cc2)ccc1OCc1ccc(C(=O)O)o1 | 31.9* | -1.0 | 9.5 | -12.3 | -5.1 | 2.8
CCOc1cc(N2CCOCC2)c(OCC)cc1NC(=O)C(NC(=O)c1c(F)cccc1F)C(C)C (stereo not drawn) | -0.3 | 5.0 | nt | 11.4 | -3.4 | -0.6
COc1ccc(N(C)S(=O)(=O)c2cccc(C(=O)N3CCN(Cc4ccc5c(c4)OCO5)CC3)c2)cc1 | 1.8 | 9.3 | nt | -5.3 | -3.9 | 5.6
COc1ccc2c(c1)C(=NNc1ccc(C(=O)O)cc1)c1cc(OC)ccc1-2 | 11.1 | 27.0* | 31.3* | -0.3 | 21.0 | -2.4
CCN(CC(=O)Nc1sc2c(c1C#N)CCC(C)C2)Cc1nc2ccccc2c(=O)[nH]1 (stereo not drawn) | 27.2* | 1.8 | 4.3 | 3.0 | 6.5 | -8.4
O=C(Oc1ccc(Cl)cc1)N1CCOCC1 | 0.5 | 10.4 | 8.2 | 8.8 | 10.6 | -0.8
CCN(CC)c1ccc(N=Nc2nn(C)c(C)c2[N+](=O)[O-])cc1 | 15.1 | 7.4 | 3.9 | -7.4 | -7.3 | 6.8
OCCN1CN(c2ccccc2)C(=S)N(c2ccccc2)C1 | nt | nt | nt | 9.8 | nt | 17.5
N=C1/C(=C\c2ccc(SCc3ccccc3)o2)C(=O)N=C2SC(CC(=O)N3CCOCC3)=NN12 | 22.3 | 1.8 | 29.5* | -1.9 | 24.9 | -12.6
CCCc1cc(=O)[nH]c(SCc2ccc(F)cc2)n1 | 11.1 | 6.5 | 30.6* | -1.4 | 1.9 | -4.3
CCCNC(=O)/C=C/C(=O)O | -2.8 | 2.5 | -1.6 | -0.8 | -4.5 | 3.6
Cn1c(N)c(C(=O)CSc2nnc(-c3c[nH]c4ccccc34)n2C2CC2)c(=O)[nH]c1=O | 5.6 | 7.5 | 4.7 | 10.7 | 8.9 | -5.3
C(=C\c1ccco1)/c1ccc2ccccc2n1 | nt | nt | 26.0* | -0.1 | nt | -7.5
COc1cccc(CNC(=O)[C@H]2CCCN2C(=O)[C@H]2CCCN2C(=O)c2cccs2)c1 | nt | nt | nt | -1.7 | nt | 6.0
C[C@@H]1CN(c2ccc(N3CCN(C(=O)OC(C)(C)C)C[C@@H]3C)cc2C#N)C[C@H](C)O1 | nt | nt | nt | -2.4 | nt | 4.1
CCOCCSc1nc2c(c(-c3cccs3)c1C#N)CC/C2=C/c1cccs1 | 2.0 | 3.8 | 26.7* | -2.9 | 0.7 | 1.5
O=C(O)c1ccc(/C=N\Nc2ccc(S(=O)(=O)N3CCOCC3)cc2[N+](=O)[O-])cc1 | 0.2 | 7.8 | -2.9 | 5.3 | 5.8 | 3.5
